According to ChEMBL document CHEMBL3352032, “Antiplasmodial activity of new 4-aminoquinoline derivatives against chloroquine resistant strain” (Bioorg Med Chem, 2014):

Tests used:
Plasmodium falciparum [1] = assay: Antiplasmodial activity against chloroquine-sensitive Plasmodium falciparum 3D7 after 72 hrs by SYBR Green-1 staining-based fluorescence assay; format: functional, organism-based; conditions: 3D7, 72 h
Outline: (§1)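 Compounds were dissolved in DMSO as 10 mM stocks and two-fold serially diluted. Dilutions were incubated with a 1.0% parasitized cell suspension at 0.8% parasitemia, using an asynchronous culture with more than 80% ring stages. Incubation was 72 h at 37 °C in 5% CO2/air. Lysis buffer with 2x SYBR Green-1 was then added for 1 h at 37 °C, and fluorescence (RFU) was read at 485±20 nm.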

Plasmodium falciparum [2] = assay: Antiplasmodial activity against chloroquine-resistant Plasmodium falciparum K1 after 72 hrs by SYBR Green-1 staining-based fluorescence assay; format: functional, organism-based; conditions: K1, 72 h; outline: as §1
[3] = Association constant, log K of the compound in aqueous DMSO at pH 7.5 assessed as complex formation by UV spectrophotometry; format: physicochemical; conditions: buffer
Outline: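 Spectrophotometric titration of hematin with compound in 40% aqueous DMSO, 20 mM HEPES, pH 7.5, 25 °C; hematin monomeric under these conditions. Association constant fitted for 1:1 compound:hematin complex. Means ± SD from at least three experiments in duplicate.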

[4] = Inhibition of beta-hematin formation assessed as inhibition of hemozoin formation by UV spectrophotometry; format: physicochemical
Outline: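 β-Hematin polymerization induced by 1-oleoyl-rac-glycerol, read at 405 nm by UV spectrophotometry. Triplicate values expressed as percent inhibition relative to drug-free hemozoin formation. IC50 in millimolar equivalents of compound relative to hemin, from sigmoidal dose-response non-linear regression. Means ± SD from at least three experiments in duplicate.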

[5] = Selectivity index, ratio of CC50 for African green monkey Vero cells to IC50 for Plasmodium falciparum; format: functional
Outline: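 Vero cells exposed to compound dilutions for 72 h; cytotoxicity read by MTT, CC50 by nonlinear regression of dose-response curves. Antiplasmodial IC50 from P. falciparum asynchronous culture (>80% rings, 0.8% parasitemia, 1% hematocrit suspension), twofold serial dilutions, 72 h at 37 °C, 5% CO2, SYBR Green I fluorescence. SI = CC50/IC50.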

Plasmodium falciparum [6] = assay: Resistance index, ratio of IC50 for chloroquine-resistant Plasmodium falciparum K1 to IC50 for chloroquine-sensitive Plasmodium falciparum 3D7; format: functional
Outline: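 The index is the IC50 against K1 divided by the IC50 against 3D7. Both IC50s come from the 72 h SYBR Green-1 fluorescence assay: two-fold serial dilutions from 10 mM DMSO stocks, 1.0% parasitized cells at 0.8% parasitemia (>80% rings), 37 °C, 5% CO2.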

Row | Structure (SMILES) | IC50 (Plasmodium falciparum [1]) | IC50 (Plasmodium falciparum [2]) | log K [3] | IC50 [4] | inhibition (INH) [4] | Ratio CC50/IC50 [5] | Ratio IC50 (Plasmodium falciparum [6])
1 | C[C@H](Nc1ccnc2cc(Cl)ccc12)C(=O)N1CCN(c2ccccc2)CC1 | > 500 nM | > 500 nM | 5.94 | 0.2082 mMequiv | Dose-dependent effect | – | –
2 | CN1CCN(C(=O)CNc2ccnc3cc(Cl)ccc23)CC1 | 149 nM | 177 nM | 7.34 | 0.1915 mMequiv | Dose-dependent effect | 1566 | 1.18
3 | CC[C@H](C)[C@@H](CC(=O)N1CCN(C)CC1)Nc1ccnc2cc(Cl)ccc12 | 33 nM | 168 nM | 6.26 | 0.2197 mMequiv | Dose-dependent effect | 7613 | 5.08
4 | C[C@H](Nc1ccnc2cc(Cl)ccc12)C(=O)NCCCN(C)C | 142 nM | > 500 nM | 5.34 | 0.176 mMequiv | Dose-dependent effect | 2606 | >3.51
5 | CN1CCN(C(=O)[C@H](Cc2c[nH]c3ccccc23)Nc2ccnc3cc(Cl)ccc23)CC1 | 223 nM | 262 nM | 6.36 | 0.3302 mMequiv | Dose-dependent effect | 392 | 1.17
6 | CC[C@H](C)[C@H](Nc1ccnc2cc(Cl)ccc12)C(=O)N1CCN(C)CC1 | 83.8 nM | 365 nM | 5.72 | 0.2295 mMequiv | Dose-dependent effect | 2188 | 4.34
7 | CN1CCN(C(=O)C[C@H](Cc2ccccc2)Nc2ccnc3cc(Cl)ccc23)CC1 | 19.2 nM | 55.3 nM | 5.8 | 0.1739 mMequiv | Dose-dependent effect | 5846 | 2.87
8 | CN1CCN(C(=O)[C@H](CO)Nc2ccnc3cc(Cl)ccc23)CC1 | 116 nM | 925 nM | 5.68 | 0.3604 mMequiv | Dose-dependent effect | 1976 | 7.96
9 | CC(C)[C@H](CC(=O)N1CCN(C)CC1)Nc1ccnc2cc(Cl)ccc12 | 44.1 nM | 324 nM | 5.33 | 0.2286 mMequiv | Dose-dependent effect | 6045 | 7.33
10 | C[C@H](O)[C@H](Nc1ccnc2cc(Cl)ccc12)C(=O)N1CCN(C)CC1 | 142 nM | > 1380 nM | 6.07 | 0.3837 mMequiv | Dose-dependent effect | 1934 | >9.67
11 | CN1CCN(C(=O)CC[C@H](Cc2ccccc2)Nc2ccnc3cc(Cl)ccc23)CC1 | 11.5 nM | 71.2 nM | 5.32 | 0.1961 mMequiv | Dose-dependent effect | 11350 | 6.18
12 | C[C@H](Nc1ccnc2cc(Cl)ccc12)C(=O)NCCN1CCCCC1 | 64.1 nM | > 500 nM | 5.73 | 0.2166 mMequiv | Dose-dependent effect | 3025 | >7.8
13 | CN1CCN(C(=O)[C@H](Cc2ccccc2)Nc2ccnc3cc(Cl)ccc23)CC1 | 109 nM | 116 nM | 5.11 | 0.6619 mMequiv | Dose-dependent effect | 429 | 1.06
14 | CC(C)[C@H](Nc1ccnc2cc(Cl)ccc12)C(=O)N1CCN(C)CC1 | 271 nM | 599 nM | 6.39 | 0.2349 mMequiv | Dose-dependent effect | 1023 | 2.21
15 | CC(C)C[C@H](Nc1ccnc2cc(Cl)ccc12)C(=O)N1CCN(C)CC1 | 60.2 nM | 147 nM | 5.38 | 0.2283 mMequiv | Dose-dependent effect | 905 | 2.44
16 | CN1CCN(C(=O)CCNc2ccnc3cc(Cl)ccc23)CC1 | 35.9 nM | 398 nM | 6.43 | 0.3293 mMequiv | Dose-dependent effect | 6472 | 11.1
17 | C[C@H](Nc1ccnc2cc(Cl)ccc12)C(=O)N1CCN(C)CC1 | 73.8 nM | 207 nM | 5.36 | 0.1677 mMequiv | Dose-dependent effect | 2900 | 2.79
18 | CSCC[C@H](Nc1ccnc2cc(Cl)ccc12)C(=O)N1CCN(C)CC1 | 58.4 nM | 129 nM | 5.04 | 0.3595 mMequiv | Dose-dependent effect | 3821 | 2.2
19 | CCN(CC)CCCC(C)Nc1ccnc2cc(Cl)ccc12 (centres undefined) [CHLOROQUINE] | – | – | 5.52 | 0.17 mMequiv | – | – | –
20 | CN1CCN(C(=O)CCCNc2ccnc3cc(Cl)ccc23)CC1 | 65.1 nM | 781 nM | 6.52 | 0.2023 mMequiv | Dose-dependent effect | 4432 | 11.99
21 | CCN(CC)CCNC(=O)[C@H](C)Nc1ccnc2cc(Cl)ccc12 | 35.4 nM | > 500 nM | 6.03 | 0.1531 mMequiv | Dose-dependent effect | 5834 | >14.13
22 | CCN(CC)CCCNC(=O)[C@H](C)Nc1ccnc2cc(Cl)ccc12 | 82.6 nM | > 500 nM | 5.27 | 0.2145 mMequiv | Dose-dependent effect | 2585 | >6.05
23 | CC[C@H](C)[C@H](NC(=O)OC(C)(C)C)C(=O)C=[N+]=[N-] | – | 168 nM | – | – | – | – | –
24 | CC(C)(C)OC(=O)N[C@@H](Cc1ccccc1)C(=O)C=[N+]=[N-] | – | 55.3 nM | – | – | – | – | –
